The subject of test [1] is MGC-803. Briefly: Antiproliferative activity against human MGC803 cells after 72 hrs by MTT assay. The class given is functional, cell-based. The conditions noted are these: MGC-803, 72 h. In outline: (§1)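 Cells in exponential growth were plated at 3,000 per well and left 24 h. Medium was then replaced with fresh medium holding graded compound concentrations, and incubation ran 72 h. Viability was read by MTT at 570 nm.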

The subject of the next test is NCI-H1650. Briefly: Antiproliferative activity against human NCI-H1650 cells after 72 hrs by MTT assay. It is filed as functional, cell-based. The following applies: NCI-H1650, 72 h. In outline:
as §1
In general terms: Tetrazolium assays rely on reduction of a dye to a coloured formazan, in cell work by metabolically active cells.

The next test concerns HGC-27. Briefly: Antiproliferative activity against human HGC27 cells after 72 hrs by MTT assay. The class given is functional, cell-based. The conditions noted are these: HGC-27, 72 h. In outline: as §1
Another test relates to GES1. Put plainly: Cytotoxicity against human GES-1 cells after 72 hrs by MTT assay. The conditions noted are these: GES1, 72 h. It is filed as cell-based. In outline: as §1
The nature of test [2]: Selectivity index, ratio of IC50 for human GES-1 cells to IC50 for human MGC803 cells. The class given is functional. The method in brief: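 SI equals IC50 in GES-1 divided by IC50 in MGC803. Both IC50s come from 72 h exposure in the MTT viability assay, with 3,000 cells/well plated 24 h before dosing. Each is the mean ± SD of three independent experiments.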
Test [3] deals with MGC-803. Put plainly: Induction of apoptosis in human MGC803 cells at 1 uM after 24 hrs by annexin V-FITC/propidium iodide staining-based assay (reference value: 2.3%). The class given is functional.
Test [4] has as its system MGC-803. Briefly: Antiproliferative activity against human MGC803 cells assessed as reduction in colony formation at 3 uM after 9 days by crystal violet staining-based clonogenic assay relative to control. The class given is functional. The following applies: MGC-803, 216 h. In outline: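 MGC803 were seeded at 1000 cells/well, allowed 24 h, then given fresh medium with graded compound concentrations for 9 days. Cells were PBS-washed, fixed in 4% paraformaldehyde and stained with 0.1% crystal violet. A colony was counted as >10 cells. Inhibition rate = (1 − treated count/control count) × 100%. Run in triplicate.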

Test [5] relates to MGC-803. Briefly: Antimigratory activity against human MGC803 cells assessed as reduction in wound healing at 1 uM by inverted microscopic method. It is filed as functional, cell-based. The following applies: TDE = time-dependent effect. In outline: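 MGC803 in 24-well format were scratched with a 10 µL tip. Cells were then incubated with graded compound concentrations for the indicated times. Wound closure was photographed under an inverted microscope.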

For test [6], the system named is MGC-803. Briefly: Induction of apoptosis in human MGC803 cells assessed as cell rounding at 1 to 5 uM after 24 hrs by Hoechst 33258 staining-based fluorescence microscopic analysis. The class given is functional. In outline:
(§2)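 MGC803 were seeded at 2×10^5/well and allowed to adhere overnight. They were exposed to graded concentrations for 24 h, then stained with Hoechst 33258 for 30 min in the dark. Nuclear morphology was examined by fluorescence microscopy.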

The subject of test [7] is MGC-803. Briefly: Induction of apoptosis in human MGC803 cells assessed as chromatin shrinkage at 1 to 5 uM after 24 hrs by Hoechst 33258 staining-based fluorescence microscopic analysis. It is filed as functional, cell-based. The method in brief: as §2
Test [8] has as its system MGC-803. Briefly: Induction of apoptosis in human MGC803 cells assessed as formation of apoptotic bodies at 1 to 5 uM after 24 hrs by Hoechst 33258 staining-based fluorescence microscopic analysis. The class given is functional, cell-based. The method in brief:
as §2

Test [9] relates to MGC-803. Put plainly: Induction of apoptosis in human MGC803 cells assessed as increase in Bax protein levels after 24 by Western blot analysis. The class given is functional, cell-based. In outline: (§3)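 After 24 h treatment at graded concentrations, MGC803 were lysed 30 min in RIPA buffer with protease inhibitors and spun at 12,000 rpm for 10 min at 4 °C. Protein was quantified by BCA, then run on SDS-PAGE and blotted to nitrocellulose. Membranes were blocked in 5% milk for 2 h, incubated with primary antibodies overnight at 4 °C, then secondary (1:5000) for 2 h. Detection was by ECL.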
In general terms: In western blotting, separated proteins are transferred to a membrane and probed.

The test system of test [10] is MGC-803. Put plainly: Induction of apoptosis in human MGC803 cells assessed as decrease in BCL-2 protein levels at 1 to 5 uM after 24 hrs by Western blot analysis. The class given is functional, cell-based. In outline:
as §3

Test [11] deals with MGC-803. Put plainly: Induction of apoptosis in human MGC803 cells assessed as increase in cleaved caspase-3 protein levels at 1 to 5 uM after 24 by Western blot analysis. The class given is functional, cell-based. The method in brief: as §3
Test [12] concerns MGC-803. Put plainly: Induction of apoptosis in human MGC803 cells assessed as increase in cleaved caspase-9 protein levels at 1 to 5 uM after 24 by Western blot analysis. It is filed as functional, cell-based. The method in brief:
as §3

The test system of test [13] is MGC-803. Briefly: Induction of apoptosis in human MGC803 cells at 2 uM after 24 hrs by annexin V-FITC/propidium iodide staining-based assay (reference value: 2.3%). The class given is functional.
Test [14] deals with MGC-803. Briefly: Induction of apoptosis in human MGC803 cells at 5 uM after 24 hrs by annexin V-FITC/propidium iodide staining-based assay (reference value: 2.3%). The class given is functional.
Test [15] relates to MGC-803. Briefly: Induction of apoptosis in human MGC803 cells after 24 hrs by annexin V-FITC/propidium iodide staining-based assay. The class given is functional, cell-based.

pIC50: −log10 of the molar value. Active and inactive are the calls of the source. No cut-off for these calls is given here.

A word on the pIC50: it is −log10 of the IC50, conventionally taken in molar units. Read a high pIC50 as a small IC50. The term inhibition denotes the change of the read-out against control, counted positive when it falls. Consider `c1ccc(CSc2nc(N3CCOCC3)c3nc(Nc4ccccc4)sc3n2)cc1`, for which the pIC50 in the test with MGC-803 [1] was 5.99; in the test with NCI-H1650, 5.68; in the test on HGC-27 it was 5.91; with GES1 it was 4.41. Also, in [2], the “Ratio IC50” value was found to be 37.8. For the same molecule, the Activity was 11.5% in the test with MGC-803 [3]; “Tde” with MGC-803 [5]; “Dose-dependent effect” in the test on MGC-803 [9]; 43.8% with MGC-803 [13]; 73.9% in the test on MGC-803 [14]; “Dose-dependent effect” in the test on MGC-803 [15]. Further, the inhibition at 3 µM in the test with MGC-803 [4] amounted to 86%. For the same molecule, the outcome in the test with MGC-803 [6], with MGC-803 [7], in the test on MGC-803 [8], in the test with MGC-803 [10], in the test with MGC-803 [11] and in the test on MGC-803 [12] was Active.

As for `CCCSc1nc(Nc2ccc(OC)cc2)c2nc(Nc3ccccc3)sc2n1`, the pIC50 is under 4.19 with MGC-803 [1], 4.69 in the test with NCI-H1650 and 4.51 in the test on HGC-27.

Consider `CCCSc1nc(N2CCOCC2)c2nc(Nc3ccccc3Cl)sc2n1`, for which the pIC50 is 5.47 in the test on MGC-803 [1], 4.66 in the test with NCI-H1650 and 4.95 in the test on HGC-27.

Turning to `CCCSc1nc(NCc2ccc(O)cc2)c2nc(Nc3ccccc3)sc2n1`, the pIC50 with MGC-803 [1] is 4.66; with NCI-H1650 it was 5.03; in the test on HGC-27, 4.76.

Regarding `CCCSc1nc(N2CCN(Cc3ccccc3)CC2)c2nc(Nc3ccccc3)sc2n1`, the pIC50 in the test with MGC-803 [1] is 4.73; with NCI-H1650, 4.57; in the test on HGC-27 it was under 4.19.

Turning to `O=c1[nH]cc(F)c(=O)[nH]1` [FLUOROURACIL], the negative-log IC50 (pIC50) in the test on NCI-H1650 is 4.90; in the test with HGC-27, 5.09.

For `CCCSc1nc(NCCc2cccs2)c2nc(Nc3ccccc3)sc2n1`, the pIC50 with MGC-803 [1] is 4.95; in the test on NCI-H1650 it was 5.00; in the test with HGC-27, 4.75.

Regarding `CCCSc1nc(NCc2ccco2)c2nc(Nc3ccccc3)sc2n1`, the pIC50 is under 4.19 in the test on MGC-803 [1], 4.58 with NCI-H1650 and 4.55 with HGC-27.

In the case of `CCCSc1nc(NCCc2cc3ccccc3[nH]2)c2nc(Nc3ccccc3)sc2n1`, the negative logarithm of the IC50 (pIC50) in the test on MGC-803 [1] was 5.16; in the test on NCI-H1650, 5.02; in the test on HGC-27, 4.79.

Consider `CCCSc1nc(Nc2ccc(Cl)cc2)c2nc(Nc3ccccc3)sc2n1`, for which the results for the pIC50 in the test with MGC-803 [1], in the test with NCI-H1650 and with HGC-27 were 4.90, 4.92 and 4.69, respectively.

As for `CCCSc1nc(NC2CC2)c2nc(Nc3ccccc3)sc2n1`, the pIC50 in the test with MGC-803 [1] is under 4.19; with NCI-H1650, 4.38; in the test with HGC-27 it was 4.49.

Regarding `CCCCc1ccc(Nc2nc(SCCC)nc3sc(Nc4ccccc4)nc23)cc1`, the values for the pIC50 with MGC-803 [1], in the test on NCI-H1650 and in the test with HGC-27 were 4.76, 4.83 and 4.88, respectively.

On to `CCCSc1nc(N2CCOCC2)c2nc(Nc3cccc4ccccc34)sc2n1`, for which the pIC50 was 4.75 in the test with MGC-803 [1], 5.01 in the test with NCI-H1650 and 4.66 in the test with HGC-27.

`CCCSc1nc(Nc2ccccc2)c2nc(Nc3ccccc3)sc2n1`: the pIC50 in the test with MGC-803 [1] is 4.61; with NCI-H1650 it was 4.92; in the test with HGC-27, 4.45.

For the molecule `CCCSc1nc(N2CCOCC2)c2nc(Nc3ccccc3)sc2n1`, the pIC50 with MGC-803 [1] is 5.24; with NCI-H1650, 5.38; in the test on HGC-27, 5.02.

As for `CCCSc1nc(N2CCOCC2)c2nc(Nc3ccccn3)sc2n1`, the pIC50 with MGC-803 [1] is 5.03; in the test on NCI-H1650, 5.11; in the test on HGC-27, 5.05.

`CCCSc1nc(N2CCSCC2)c2nc(Nc3ccccc3)sc2n1`: the pIC50 with MGC-803 [1] is 4.91; in the test on NCI-H1650, 4.89; in the test on HGC-27, 4.55.

The values above are taken from ChEMBL document CHEMBL4052626, “Identification of thiazolo[5,4-d]pyrimidine derivatives as potent antiproliferative agents through the drug repurposing strategy” (Eur J Med Chem, 2017).
